In ChEMBL document CHEMBL3860087, “New Broad-Spectrum Antibacterial Amphiphilic Aminoglycosides Active against Resistant Bacteria: From Neamine Derivatives to Smaller Neosamine Analogues” (J Med Chem, 2016) one finds MIC, viability and Ratio data, which are given here for one molecule.

Series [1] has as its system Staphylococcus aureus. As to the kind of experiment: Antibacterial activity against Staphylococcus aureus ATCC 25923 by microdilution method. Format: functional. In short, it runs like this: (§1)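 Broth microdilution per CLSI in cation-adjusted Mueller–Hinton broth. Strains were grown overnight at 37 °C on trypticase soy agar, and a fresh culture was used. Starting inoculum was 10^6 cells.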

The test system of series [2] is Staphylococcus aureus. The series can be described thus: Antibacterial activity against NorA expressing Staphylococcus aureus 1 by microdilution method.
The test system of series [3] is Staphylococcus aureus. As to the kind of experiment: Antibacterial activity against healthcare-acquired methicillin-resistant Staphylococcus aureus ATCC 33592 by microdilution method. Format: functional. In short, it runs like this: as §1
The subject of series [4] is Pseudomonas aeruginosa. The series can be described thus: Antibacterial activity against Pseudomonas aeruginosa ATCC 27853 by microdilution method. Format: functional. An outline of the steps: (§2)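 Strains grown overnight at 37 °C on trypticase soy agar; MIC by broth microdilution from fresh culture in cation-adjusted Mueller–Hinton broth, starting inoculum 10^6 cells, following CLSI recommendations.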

Series [5] relates to Pseudomonas aeruginosa. The series can be described thus: Antibacterial activity against AAC6'-2A expressing Pseudomonas aeruginosa F03 by microdilution method. It counts as functional. In short, it runs like this:
as §2

The subject of series [6] is Pseudomonas aeruginosa. As to the kind of experiment: Antibacterial activity against MexXY expressing Pseudomonas aeruginosa PA22 by microdilution method. It counts as functional. In short, it runs like this: as §2
The test system of series [7] is Pseudomonas aeruginosa. As to the kind of experiment: Antibacterial activity against triABC deficient Pseudomonas aeruginosa PA406 by microdilution method. It counts as functional. In short, it runs like this:
as §2

Series [8] has as its system Acinetobacter lwoffii. The series can be described thus: Antibacterial activity against Acinetobacter lwoffii ATCC 17925 by microdilution method. Format: functional. An outline of the steps:
as §2

Series [9] has as its system Acinetobacter lwoffii. The series can be described thus: Antibacterial activity against APH3'-VIA expressing Acinetobacter lwoffii AI.88-483 by microdilution method. It counts as functional. In short, it runs like this:
as §2

Series [10] relates to Escherichia coli. As to the kind of experiment: Antibacterial activity against AAC6'-IB expressing Escherichia coli PAZ505H8101 by microdilution method. It counts as functional. An outline of the steps: as §2
Series [11] concerns Escherichia coli. The series can be described thus: Antibacterial activity against ANT2''-IA expressing Escherichia coli L8058.1 by microdilution method. It counts as functional. In short, it runs like this: as §2
The next series deals with Klebsiella pneumoniae. As to the kind of experiment: Antibacterial activity against Klebsiella pneumoniae ATCC 700603 by microdilution method. It counts as functional. In short, it runs like this:
as §2

Series [12] can be described thus: Cytotoxicity against mouse J774 cells assessed as cell viability at 10 uM after 24 hrs by MTT assay relative to control. To be noted: J774 cells, read-out: Activity. Format: toxicity, cell-based. An outline of the steps: (§3)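 Murine J774 macrophages exposed 24 h to 10 or 30 μM compound, then 1 h with 0.2 mg/mL MTT; reaction stopped with DMSO, OD read at 570 nm as metabolic-activity viability. Number of independent experiments given per value.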

Series [13] can be described thus: Cytotoxicity against mouse J774 cells assessed as cell viability at 30 uM after 24 hrs by MTT assay relative to control. Format: toxicity, cell-based. As to conditions: J774 cells, read-out: Activity. An outline of the steps:
as §3

The subject of series [14] is Pseudomonas aeruginosa. As to the kind of experiment: Ratio of MIC for Pseudomonas aeruginosa ATCC 27853 after 9 serial passages to MIC for Pseudomonas aeruginosa ATCC 27853 prior to serial passages. Format: functional.
Series [15] deals with Escherichia coli. The series can be described thus: microbe, parasite or virus in culture. To be noted: ATCC 25922.

The structures appear in SMILES notation. In brackets after ≈: the same amount, converted by molar mass.

For `NC[C@H]1O[C@H](O[C@H]2[C@H](O)[C@@H](O)[C@H](N)C[C@@H]2N)[C@H](N)[C@@H](OCCCc2ccc3ccccc3c2)[C@@H]1OCCCc1ccc2ccccc2c1`, the MIC in the series with Staphylococcus aureus [1] was 2 to 4 µg/mL (≈ 3.04 to 6.07 µM); in the series with Staphylococcus aureus [2], 0.5 to 1 µg/mL (≈ 0.759 to 1.52 µM); with Staphylococcus aureus [3], 1 to 2 µg/mL (≈ 1.52 to 3.04 µM); against Pseudomonas aeruginosa [4] it was 4 µg/mL (≈ 6.07 µM); in the series on Pseudomonas aeruginosa [5] it was 8 µg/mL (≈ 12.1 µM); against Pseudomonas aeruginosa [6], 16 µg/mL (≈ 24.3 µM). For the same molecule, the MIC in the series with Pseudomonas aeruginosa [7] was 4 µg/mL (≈ 6.07 µM); in the series with Acinetobacter lwoffii [8], 2 to 4 µg/mL (≈ 3.04 to 6.07 µM); in the series with Acinetobacter lwoffii [9], 32 to 64 µg/mL (≈ 48.6 to 97.1 µM); against Escherichia coli [10], 2 µg/mL (≈ 3.04 µM); with Escherichia coli [11], 4 to 8 µg/mL (≈ 6.07 to 12.1 µM); in the series with Klebsiella pneumoniae, 64 µg/mL (≈ 97.1 µM). The same molecule had an MIC in the series with Escherichia coli [15] of 16 to 32 µg/mL (≈ 24.3 to 48.6 µM). Further, the viability at 24 h, 10 µM in series [12] turned out to be 87.7%. The viability at 24 h, 30 µM in [13] was 66.9%. Further, in the series on Pseudomonas aeruginosa [14], the Ratio is recorded as 15.
